Data taken from ChEMBL document CHEMBL4257503, “N-Acetyl-3-aminopyrazoles block the non-canonical NF-kB cascade by selectively inhibiting NIK” (Medchemcomm, 2018).

Assays:
[1] = target: T1, Inhibitor of nuclear factor kappa-B kinase subunit beta (Homo sapiens, UniProt O14920); test: Inhibition of recombinant human full-length N-terminal GST-fused/His6-tagged IKKbeta (M1 to S756 residues) expressed in Sf9 insect cells using ERLLDDRHDSGLDSMKDEE peptide as substrate measured after 60 mins by ADP-Glo kinase assay
T1 sequence (O14920 whole entry): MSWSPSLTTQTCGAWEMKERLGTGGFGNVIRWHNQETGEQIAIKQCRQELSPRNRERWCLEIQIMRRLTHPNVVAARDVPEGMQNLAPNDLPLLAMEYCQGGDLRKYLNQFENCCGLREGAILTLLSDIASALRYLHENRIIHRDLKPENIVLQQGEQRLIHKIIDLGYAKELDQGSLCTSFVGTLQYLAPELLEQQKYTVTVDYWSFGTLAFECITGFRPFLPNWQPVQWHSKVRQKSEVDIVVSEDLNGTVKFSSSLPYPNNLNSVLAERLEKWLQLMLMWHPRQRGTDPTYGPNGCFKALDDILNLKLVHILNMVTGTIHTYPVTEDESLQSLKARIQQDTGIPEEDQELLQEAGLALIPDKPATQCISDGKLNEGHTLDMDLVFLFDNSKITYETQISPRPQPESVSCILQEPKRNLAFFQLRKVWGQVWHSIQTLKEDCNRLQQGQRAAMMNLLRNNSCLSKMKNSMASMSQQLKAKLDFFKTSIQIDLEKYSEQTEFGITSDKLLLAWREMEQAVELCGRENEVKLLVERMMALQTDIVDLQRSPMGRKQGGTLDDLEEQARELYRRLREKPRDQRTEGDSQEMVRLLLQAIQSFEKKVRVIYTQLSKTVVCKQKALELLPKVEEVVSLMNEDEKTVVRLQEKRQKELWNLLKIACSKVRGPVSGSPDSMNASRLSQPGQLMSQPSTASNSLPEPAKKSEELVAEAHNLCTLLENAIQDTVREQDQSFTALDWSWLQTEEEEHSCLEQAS

[2] = target: T2, Inhibitor of nuclear factor kappa-B kinase subunit epsilon (Homo sapiens, UniProt Q14164); test: Inhibition of recombinant human full-length N-terminal GST-fused/His6-tagged IKKepsilon (M1 to V716 residues) expressed in Sf9 insect cells using ERLLDDRHDSGLDSMKDEE peptide as substrate measured after 60 mins by ADP-Glo kinase assay
T2 sequence (Q14164 whole entry): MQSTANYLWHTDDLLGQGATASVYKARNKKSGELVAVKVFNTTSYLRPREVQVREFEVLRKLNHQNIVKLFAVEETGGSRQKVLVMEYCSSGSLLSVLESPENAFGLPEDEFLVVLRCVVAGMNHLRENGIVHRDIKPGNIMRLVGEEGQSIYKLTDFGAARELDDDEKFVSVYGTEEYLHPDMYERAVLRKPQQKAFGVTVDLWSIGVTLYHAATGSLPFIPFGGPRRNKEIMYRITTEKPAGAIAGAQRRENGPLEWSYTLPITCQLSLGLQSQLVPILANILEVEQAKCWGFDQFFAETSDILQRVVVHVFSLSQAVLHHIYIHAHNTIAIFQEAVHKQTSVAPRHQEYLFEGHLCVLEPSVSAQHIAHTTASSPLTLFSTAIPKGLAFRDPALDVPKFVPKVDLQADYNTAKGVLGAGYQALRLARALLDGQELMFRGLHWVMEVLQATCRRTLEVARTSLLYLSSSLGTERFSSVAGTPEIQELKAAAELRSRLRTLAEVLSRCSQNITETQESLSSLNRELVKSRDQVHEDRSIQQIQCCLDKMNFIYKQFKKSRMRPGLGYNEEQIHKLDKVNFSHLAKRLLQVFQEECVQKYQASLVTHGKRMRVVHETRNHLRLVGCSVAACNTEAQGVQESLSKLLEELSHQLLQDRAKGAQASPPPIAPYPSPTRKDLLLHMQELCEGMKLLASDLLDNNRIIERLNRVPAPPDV

[3] = target: T3, Mitogen-activated protein kinase kinase kinase 14 (Homo sapiens, UniProt Q99558); test: Inhibition of recombinant human full-length N-terminal GST-fused/His6-tagged NIK (M1 to P947 residues) expressed in Sf9 insect cells using AKDVDQGSLCTSFVGTLQY peptide as substrate measured after 60 mins by ADP-Glo kinase assay
Target sequence in this assay (Q99558 whole entry, the tested form may be a part): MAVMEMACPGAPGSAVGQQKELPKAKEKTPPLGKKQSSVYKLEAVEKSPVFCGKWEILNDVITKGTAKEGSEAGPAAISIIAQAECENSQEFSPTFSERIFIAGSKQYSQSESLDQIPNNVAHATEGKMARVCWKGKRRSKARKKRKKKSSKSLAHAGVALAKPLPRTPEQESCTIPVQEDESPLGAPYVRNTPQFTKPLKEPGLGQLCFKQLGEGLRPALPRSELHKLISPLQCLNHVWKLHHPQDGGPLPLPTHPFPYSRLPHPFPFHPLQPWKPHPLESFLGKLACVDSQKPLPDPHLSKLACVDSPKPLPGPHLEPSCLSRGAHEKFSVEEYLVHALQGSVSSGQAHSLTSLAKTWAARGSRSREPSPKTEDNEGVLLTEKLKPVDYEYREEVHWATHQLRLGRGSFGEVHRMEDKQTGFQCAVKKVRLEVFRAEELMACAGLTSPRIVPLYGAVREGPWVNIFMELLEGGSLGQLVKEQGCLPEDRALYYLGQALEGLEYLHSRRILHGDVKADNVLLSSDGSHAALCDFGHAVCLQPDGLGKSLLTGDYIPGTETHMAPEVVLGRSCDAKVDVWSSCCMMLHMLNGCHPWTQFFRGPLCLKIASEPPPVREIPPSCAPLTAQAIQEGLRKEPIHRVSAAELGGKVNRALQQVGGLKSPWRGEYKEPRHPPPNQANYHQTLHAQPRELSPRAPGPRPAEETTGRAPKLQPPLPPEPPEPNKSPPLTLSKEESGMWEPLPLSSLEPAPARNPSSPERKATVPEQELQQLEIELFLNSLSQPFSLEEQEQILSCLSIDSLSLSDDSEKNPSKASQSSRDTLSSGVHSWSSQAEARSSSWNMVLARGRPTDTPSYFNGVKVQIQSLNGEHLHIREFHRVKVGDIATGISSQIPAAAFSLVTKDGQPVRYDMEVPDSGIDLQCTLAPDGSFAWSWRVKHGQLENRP

[4] = target: T4, Inhibitor of nuclear factor kappa-B kinase subunit alpha (Homo sapiens, UniProt O15111); test: Inhibition of recombinant full length human His-tagged IKKalpha expressed in baculovirus expression system using ERLLDDRHDSGLDSMKDEE peptide as substrate measured after 60 mins by ADP-Glo kinase assay
T4 sequence (O15111 whole entry): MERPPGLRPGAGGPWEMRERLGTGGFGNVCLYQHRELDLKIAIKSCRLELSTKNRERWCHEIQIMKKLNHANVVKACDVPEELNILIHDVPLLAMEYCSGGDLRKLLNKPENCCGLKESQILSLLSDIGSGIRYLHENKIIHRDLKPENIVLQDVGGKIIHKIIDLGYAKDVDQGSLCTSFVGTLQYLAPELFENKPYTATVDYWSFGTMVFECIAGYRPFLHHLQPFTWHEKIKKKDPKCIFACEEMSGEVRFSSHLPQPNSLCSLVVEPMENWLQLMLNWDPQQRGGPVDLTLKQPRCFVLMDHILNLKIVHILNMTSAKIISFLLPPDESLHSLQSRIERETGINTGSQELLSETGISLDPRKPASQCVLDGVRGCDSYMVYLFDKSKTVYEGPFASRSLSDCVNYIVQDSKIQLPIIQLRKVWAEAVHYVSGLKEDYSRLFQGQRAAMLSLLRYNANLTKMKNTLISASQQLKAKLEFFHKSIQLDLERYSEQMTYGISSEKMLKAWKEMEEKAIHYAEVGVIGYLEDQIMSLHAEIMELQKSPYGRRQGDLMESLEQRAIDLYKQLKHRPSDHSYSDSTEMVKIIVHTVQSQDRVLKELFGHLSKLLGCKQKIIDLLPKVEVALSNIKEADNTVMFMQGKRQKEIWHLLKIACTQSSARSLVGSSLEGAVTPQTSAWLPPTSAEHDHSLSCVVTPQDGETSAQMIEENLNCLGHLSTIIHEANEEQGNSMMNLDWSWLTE
How it was run: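 Recombinant human IKKα, peptide substrate 100 µM, enzyme 8 ng/µL, ATP 1 µM in Tris-HCl pH 7.5 buffer with MgCl2, MnCl2, DTT, Na3VO4, BSA; 25°C, 60 min; ADP-Glo luminescence. Ten concentrations 0.005–100 µM; IC50 by nonlinear regression; means ± SD of three independent experiments.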

[5] = target: T3, Mitogen-activated protein kinase kinase kinase 14; test: Inhibition of NIK-induced NFkappaB activation in human EJM cells at 100 uM after 6 hrs by dual luciferase reporter gene assay relative to control; format: cell-based
How it was run: (§1)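 Cells were nucleofected with the pGL4.32 NF-κB-RE firefly luciferase and pGL4.74 TK-Renilla plasmids (3 µg, 10:1 ratio) and cultured for 24 h at 37 °C. Compound (10, 25, 50 or 100 µM) was then added for 6 h. Firefly luminescence was normalised to Renilla from the same sample and expressed as % of vehicle control. Means ± SD of three independent experiments.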
Target sequence in this assay (Q99558 whole entry, looked up, the tested form may be a part): as the sequence (Q99558 whole entry, the tested form may be a part) above

[6] = test system: MDA-MB-231; test: Inhibition of NFkappaB activation in human MDA-MB-231 cells at 50 uM after 6 hrs by dual luciferase reporter gene assay relative to control; format: cell-based; how it was run: as §1
[7] = organism: Homo sapiens; test: Inhibition of NFkappaB activation in human SKBR3 cells at 50 uM after 6 hrs by dual luciferase reporter gene assay relative to control; format: cell-based; how it was run: as §1
[8] = Cytotoxicity against human MDA-MB-231 cells assessed as cell viability at 50 uM after 6 hrs by CellTiter Glo luminescent assay relative to control; format: cell-based; settings: read-out: Activity
How it was run: (§2)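 Cells seeded at 5 x 10^3 per well and exposed for 6 h to the compound (10, 25, 50 or 100 µM) or to DMSO vehicle. Viability was read as intracellular ATP by CellTiter Glo luminescence.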

[9] = Cytotoxicity against human EJM cells assessed as cell viability at 100 uM after 6 hrs by CellTiter Glo luminescent assay relative to control; format: cell-based; settings: read-out: Activity; how it was run: as §2
[10] = Cytotoxicity against human SKBR3 cells assessed as cell viability at 50 uM after 6 hrs by CellTiter Glo luminescent assay relative to control; format: cell-based, SK-BR-3; settings: read-out: Activity; how it was run: as §2
[11] = target: T3, Mitogen-activated protein kinase kinase kinase 14; test: Inhibition of NIK-induced NFkappaB activation in human EJM cells at 20 uM after 6 hrs by dual luciferase reporter gene assay relative to control; format: cell-based
Target sequence in this assay (Q99558 whole entry, looked up, the tested form may be a part): as the sequence (Q99558 whole entry, the tested form may be a part) above

[12] = Cytotoxicity against human EJM cells assessed as cell viability at 20 uM after 6 hrs by CellTiter Glo luminescent assay relative to control; format: cell-based; settings: read-out: Activity
[13] = target: T3, Mitogen-activated protein kinase kinase kinase 14; test: Inhibition of NIK-induced NFkappaB activation in human EJM cells at 50 uM after 6 hrs by dual luciferase reporter gene assay relative to control; format: cell-based; how it was run: as §1
Target sequence in this assay (Q99558 whole entry, looked up, the tested form may be a part): as the sequence (Q99558 whole entry, the tested form may be a part) above

[14] = test system: MDA-MB-231; test: Inhibition of NFkappaB activation in human MDA-MB-231 cells at 100 uM after 6 hrs by dual luciferase reporter gene assay relative to control; format: cell-based; how it was run: as §1
[15] = organism: Homo sapiens; test: Inhibition of NFkappaB activation in human SKBR3 cells at 100 uM after 6 hrs by dual luciferase reporter gene assay relative to control; format: cell-based; how it was run: as §1
[16] = Cytotoxicity against human MDA-MB-231 cells assessed as cell viability at 100 uM after 6 hrs by CellTiter Glo luminescent assay relative to control; format: cell-based; settings: read-out: Activity; how it was run: as §2
[17] = Cytotoxicity against human EJM cells assessed as cell viability at 50 uM after 6 hrs by CellTiter Glo luminescent assay relative to control; format: cell-based; settings: read-out: Activity; how it was run: as §2
[18] = Cytotoxicity against human SKBR3 cells assessed as cell viability at 100 uM after 6 hrs by CellTiter Glo luminescent assay relative to control; format: cell-based, SK-BR-3; settings: read-out: Activity; how it was run: as §2
[19] = target: T3, Mitogen-activated protein kinase kinase kinase 14; test: Inhibition of NIK-induced NFkappaB activation in human EJM cells at 25 uM after 6 hrs by dual luciferase reporter gene assay relative to control; format: cell-based; how it was run: as §1
Target sequence in this assay (Q99558 whole entry, looked up, the tested form may be a part): as the sequence (Q99558 whole entry, the tested form may be a part) above

[20] = Cytotoxicity against human EJM cells assessed as cell viability at 25 uM after 6 hrs by CellTiter Glo luminescent assay relative to control; format: cell-based; settings: read-out: Activity; how it was run: as §2

| IC50 [1] [µM] | IC50 [2] [µM] | IC50 [3] [µM] | IC50 [4] [µM] | Structure (SMILES) | inhibition [15] [%] | viability at 6 h, 100 µM [18] [%] | other results |
| --- | --- | --- | --- | --- | --- | --- | --- |
| > 100 | > 100 | 24.3 | > 100 | Cc1nn(C(=O)C2CC2)c(N)c1-c1ccc(Cl)c(Cl)c1 |  |  | inhibition [5]: 68.9%; inhibition [6]: 5.8%; inhibition [7]: 3.66%; viability at 6 h, 50 µM [8]: ≥ 80%; viability at 6 h, 100 µM [9]: ≥ 80%; viability at 6 h, 50 µM [10]: ≥ 80% |
| 0.09 | > 100 | > 100 | > 100 | O=C(Nc1cc(Cl)c2c(c1)[nH]c1cnccc12)c1cccnc1 |  |  | inhibition [11]: 89.3%; inhibition [6]: 87.9%; inhibition [7]: 3.6%; viability at 6 h, 50 µM [8]: ≥ 80%; viability at 6 h, 20 µM [12]: ≥ 80%; viability at 6 h, 50 µM [10]: ≥ 80% |
| > 100 | > 100 | 27.4 | > 100 | CCC(=O)n1nc(C)c(-c2ccc(Cl)c(Cl)c2)c1N | -3.14 | ≥ 80 | inhibition [13]: 66.8%; inhibition [14]: 10.3%; viability at 6 h, 100 µM [16]: ≥ 80%; viability at 6 h, 50 µM [17]: ≥ 80% |
| > 100 | > 100 | 3.3 | > 100 | Cc1nn(C(=O)C2CCCCC2)c(N)c1-c1ccc(Cl)c(Cl)c1 | 3.7 | ≥ 80 | inhibition [19]: 94.7%; inhibition [14]: 2.36%; viability at 6 h, 100 µM [16]: ≥ 80%; viability at 6 h, 25 µM [20]: ≥ 80% |
| > 100 | > 100 | 23 | > 100 | Cc1nn(C(=O)c2ccccc2)c(N)c1-c1ccc(Cl)c(Cl)c1 | 0.31 | ≥ 80 | inhibition [13]: 75.2%; inhibition [14]: 13.8%; viability at 6 h, 100 µM [16]: ≥ 80%; viability at 6 h, 50 µM [17]: ≥ 80% |
| > 100 | > 100 | 2.9 | > 100 | Cc1nn(C(=O)C2CCC2)c(N)c1-c1ccc(Cl)c(Cl)c1 | 5.2 | ≥ 80 | inhibition [19]: 96.2%; inhibition [14]: 2.36%; viability at 6 h, 100 µM [16]: ≥ 80%; viability at 6 h, 25 µM [20]: ≥ 80% |
| 37.9 | > 100 | 61.1 | > 100 | Cc1n[nH]c(N)c1-c1ccc(Cl)cc1 | 4.2 | ≥ 80 | inhibition [13]: 10.4%; inhibition [6]: 29.9%; viability at 6 h, 50 µM [8]: ≥ 80%; viability at 6 h, 50 µM [17]: ≥ 80% |
| > 100 | > 100 | > 100 | > 100 | Cc1nn(C)c(N)c1-c1ccc(Cl)c(Cl)c1 |  |  |  |
| 47.7 | > 100 | 12.5 | > 100 | CC(=O)n1nc(N)c(Br)c1C |  |  |  |
| > 100 | > 100 | > 100 | > 100 | Cc1[nH]nc(NC(=O)c2ccccn2)c1-c1ccc(Cl)c(Cl)c1 |  |  |  |
| 42.8 | > 100 | > 100 | > 100 | Cc1[nH]nc(N)c1-c1ccc2ccccc2c1 |  |  |  |
| 22.4 | > 100 | > 100 | > 100 | Cc1[nH]nc(N)c1-c1cccc(C(F)(F)F)c1 |  |  |  |
| > 100 | > 100 | > 100 | > 100 | Cc1ccc(-c2c(N)n[nH]c2C)cc1C |  |  |  |
| > 100 | > 100 | > 100 | > 100 | Cc1cccc(-c2c(N)n[nH]c2C)c1 |  |  |  |
| > 100 | > 100 | > 100 | > 100 | Cc1ccc(-c2c(N)n[nH]c2C)cc1 |  |  |  |
| > 100 | > 100 | 58.2 | > 100 | Cc1nn(C(=O)c2ccncc2)c(N)c1-c1ccc(Cl)c(Cl)c1 |  |  |  |
